The labels stand for the following.
B1: tRNA (parent)
chain: GUUCCGUUGGCGUAAUGGUAACGCGUCUCCCUCCUAAGGAGAAGACUGCGGGUUCGAGUCCCGUACGGAACG

Fewer inactive variants are shown than the library holds.

In this series the parent is B1. Put plainly: yeast fitness relative to wild type (ratio to wild type); higher = fitter; tRNA-Arg(CCU), competitive growth, 37 C, YPD. In outline: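 Genotype frequency changes were the basis for Darwinian fitness relative to wild type. The frequencies came from 100-nucleotide paired-end sequencing of gene amplicons from the start population and each end population of pooled yeast strains with tRNA-Arg(CCU) gene variants at the native locus. Competition ran in YPD at 37°C for 24 hours in six replicates, genotypes needed ≥ 100 starting reads, and estimates < 0.5 were set to 0.5.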
As for A14G C31G A37U A57C A69U, the yeast fitness is ≤ 0.5. Consider A14G G25C C29A G52A, for which the yeast fitness is ≤ 0.5. For A14G G18A C22G, the yeast fitness was ≤ 0.5. Next, A14G G23A A70C: ≤ 0.5. For the variant A14G A15U U53C A69U, the yeast fitness was 0.599. As for A14G C30A, the yeast fitness amounted to 0.861. For the variant A14G C30G, the yeast fitness came out at 0.591. As to A14G U32G C60U C62U, the yeast fitness worked out at 0.539. On to A14G C22U A45U, for which the yeast fitness was 0.626. Next, A14G C24G C31U C66G: ≤ 0.5; A14G C22G A70U: 0.774; A14C G25C C27G C34U U35A G38A C66U: ≤ 0.5.

Take A14G U28C G67U A69C: the yeast fitness is ≤ 0.5. Then A14G U16A C33A C49U C55U, with ≤ 0.5. With A14C U19C C34U G39C G51C, the yeast fitness was ≤ 0.5.

Regarding A14G C22G U64A, the yeast fitness is ≤ 0.5. Next, A14G A21C C30G A57G: ≤ 0.5; A14G A21C C30G A57U: ≤ 0.5. As to A14C G18C A65U G68C, the yeast fitness was ≤ 0.5. For A14G C30A C34A A43C, the yeast fitness was ≤ 0.5.

In the case of A14G G41A G44C C49U, the yeast fitness is ≤ 0.5. As to A14G C27U C46A, the yeast fitness was 0.673. On to A14C U16C C61U, for which the yeast fitness was ≤ 0.5. On to A14G A57U A65U, for which the yeast fitness was ≤ 0.5. Consider A14G C29G C46U A57G C61U, for which the yeast fitness is ≤ 0.5. A14G U35A A42U C46G G56A A70C: the yeast fitness stood at 0.569. As to A14G A20C C46G, the yeast fitness was 0.635.

Turning to A14G C49A, the yeast fitness stood at 0.694. On to A14G C29G A42C, for which the yeast fitness was ≤ 0.5. A14C U16A G63A: the yeast fitness was ≤ 0.5.

For A14C U19A U59C A69G, the yeast fitness turned out to be 0.652.

Take A14G U47A G56A: the yeast fitness came out at 0.724. Regarding A14G A21C C30G, the yeast fitness was ≤ 0.5. As to A14C U16A U54A G58C, the yeast fitness is ≤ 0.5. With A14G A15C U35C C46A A69U, the yeast fitness is ≤ 0.5. As to A14G A65G A70C, the yeast fitness was found to be 0.755. Next, A14G G25A C30A A57U: 0.607. For the variant A14C C62G C66U, the yeast fitness was ≤ 0.5. Turning to A14C G23A C29U U35C G48A, the yeast fitness is ≤ 0.5. Next, A14G G39A G44C C61A G63C: ≤ 0.5; A14C G17C U26A G41C: ≤ 0.5; A14G C34U: 0.62. For the variant A14G C22U C24G A42C A57G, the yeast fitness is ≤ 0.5. Then A14G A20C G67C, with 0.534.

Consider A14C G17C C60U, for which the yeast fitness was ≤ 0.5. With A14G C31A C34G A43C, the yeast fitness was ≤ 0.5. For A14G A21G C33U A43C, the yeast fitness is ≤ 0.5. As for A14G C22G U28A C31G C55A G68C, the yeast fitness was ≤ 0.5. Then A14G A42U A45C U59A, with ≤ 0.5; and A14G U32G U35G A36C C61G A70G, with ≤ 0.5. With A14G A43C A45G G50A, the yeast fitness was ≤ 0.5. Regarding A14G A21C A36C A43U, the yeast fitness was ≤ 0.5. Regarding A14G G52C C66G, the yeast fitness is 0.619. Consider A14G A37C A70C, for which the yeast fitness amounted to 0.624.

Consider A14C U32G A45G U64C, for which the yeast fitness is ≤ 0.5. Take A14C G18A A42G C46A: the yeast fitness is ≤ 0.5.

Turning to A14C U54A, the yeast fitness is 0.528. As to A14G G17C A36C G48A C49G G51A, the yeast fitness is ≤ 0.5. Regarding A14G C31U C34U G38A C46U, the yeast fitness was ≤ 0.5. As for A14G C22U A37G A70C, the yeast fitness is ≤ 0.5. As for A14G A40G C46U, the yeast fitness worked out at 0.57.

On to A14G A42U G68C, for which the yeast fitness was ≤ 0.5.

For A14G C24A C31U A40U A70G, the yeast fitness amounted to 0.571. On to A14G C24U C30U C60A, for which the yeast fitness was ≤ 0.5. Then A14C U53C, with 0.713; and A14C U19A A20C, with ≤ 0.5. As for A14G A36G U47A, the yeast fitness is ≤ 0.5. On to A14G A36G G48A, for which the yeast fitness worked out at 0.555.

As for A14C G17C, the yeast fitness worked out at 0.622. Then A14G C27G C34G A37U, with 0.61.

Consider A14G C29G A37G C66G, for which the yeast fitness was ≤ 0.5.

For the variant A14G C27G C62U, the yeast fitness is ≤ 0.5. Then A14G G25C C31A, with ≤ 0.5. Turning to A14G A15C U26C U35G C49G, the yeast fitness was ≤ 0.5. For A14G A40C C62G C66U, the yeast fitness was ≤ 0.5.

A14G G51A: the yeast fitness is 0.657. A14G G23A C49A: the yeast fitness was ≤ 0.5. As for A14G C34A C62G G68C, the yeast fitness was 0.763.

A14G C27U U47A C62U C66U: the yeast fitness is ≤ 0.5. As for A14G G38C, the yeast fitness was found to be 0.787.

A14G C66U: the yeast fitness worked out at 0.891. A14G C66A: the yeast fitness came out at 0.656. Next, A14G C29A C62U: ≤ 0.5; A14G G48C G67C: ≤ 0.5.

For the origin of these results see the RNAGym collection of RNA variant scans (doi:10.1126/science.aae0568).
